Results: ChEMBL document CHEMBL1126812, “Further insights into the molecular mechanisms of action of the serotonergic neurotoxin 5,7-dihydroxytryptamine” (J Med Chem, 1993)

Legend:
Mus musculus [1] = test: Effect of central administration on whole mouse brain 5-hydroxyindole-3-acetic acid(5-HIAA)level after 1 week; type: functional, organism-based
How it was run: (§1)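 Adult male outbred Hsd:ICR mice (25-35 g) under light ether anesthesia received a single 25 or 30 µg (free base) intracranial dose near the left lateral ventricle. Vehicle was 5 µL isotonic saline with 1.0 mg/mL ascorbate, and controls got vehicle alone. Mice were killed by focused microwave (250 ms, 7.0 kW) at 1 h, 1 day or 1 week. Brains were homogenized, spun at 50 000g (4 °C, 1 h) and filtered. Amines and metabolites were measured by LCEC as % of control ± sem, n = 11-18.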

Mus musculus [2] = test: Effect of central administration on whole mouse brain 3,4-di hydroxyphenylacetic acid (DOPAC)level after 1 week; type: functional, organism-based; how it was run: as §1
Mus musculus [3] = test: Effect of central administration on whole mouse brain 5-hydroxyindole-3-acetic acid(5-HIAA)level after 1 day; type: functional, organism-based; how it was run: as §1
Mus musculus [4] = test: Effect of central administration on whole mouse brain 5-hydroxyindole-3-acetic acid(5-HIAA)level after 1 hr; type: functional, organism-based; how it was run: as §1
Mus musculus [5] = test: Effect of central administration on whole mouse brain 5-hydroxytryptamine (5-HT) level after 1 day; type: functional, organism-based; how it was run: as §1
Mus musculus [6] = test: Effect of central administration on whole mouse brain 5-hydroxytryptamine (5-HT) level after 1 week; type: functional, organism-based; how it was run: as §1
Mus musculus [7] = test: Effect of central administration on whole mouse brain acetylcholine (ACh) level after 1 day; type: functional, organism-based
How it was run: (§2)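 The dosing, vehicle, controls, microwave sacrifice, timepoints and brain processing were the same as for the amine lines. Whole mouse brain ACh and choline were measured by LCEC on 20 µL aliquots of the filtered 50 000g supernate, which had been stored at -80 °C. Values are % of vehicle controls ± sem, n = 11-18 per group.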

Mus musculus [8] = test: Effect of central administration on whole mouse brain acetylcholine (ACh) level after 1 hr; type: functional, organism-based; how it was run: as §2
Mus musculus [9] = test: Effect of central administration on whole mouse brain acetylcholine (ACh) level after 1 week; type: functional, organism-based; how it was run: as §2
Mus musculus [10] = test: Effect of central administration on whole mouse brain choline (Ch) level after 1 day; type: functional, organism-based; how it was run: as §2
Mus musculus [11] = test: Effect of central administration on whole mouse brain choline (Ch) level after 1 hr; type: functional, organism-based; how it was run: as §2
Mus musculus [12] = test: Effect of central administration on whole mouse brain dopamine (DA) level after 1 day; type: functional, organism-based; how it was run: as §1
Mus musculus [13] = test: Effect of central administration on whole mouse brain dopamine (DA) level after 1 hr; type: functional, organism-based; how it was run: as §1
Mus musculus [14] = test: Effect of central administration on whole mouse brain dopamine (DA) level after 1 week; type: functional, organism-based; how it was run: as §1
Mus musculus [15] = test: Effect of central administration on whole mouse brain homovanillic acid (HAV) level after 1 day; type: functional, organism-based; how it was run: as §1
Mus musculus [16] = test: Effect of central administration on whole mouse brain homovanillic acid (HAV) level after 1 hr; type: functional, organism-based; how it was run: as §1
Mus musculus [17] = test: Effect of central administration on whole mouse brain homovanillic acid (HAV) level after 1 week; type: functional, organism-based; how it was run: as §1
Mus musculus [18] = test: Effect of central administration on whole mouse brain norepinephrine (NE) level after 1 day; type: functional, organism-based; how it was run: as §1
Mus musculus [19] = test: Effect of central administration on whole mouse brain norepinephrine (NE) level after 1 hr; type: functional, organism-based; how it was run: as §1
Mus musculus [20] = test: Effect of central administration on whole mouse brain norepinephrine (NE) level after 1 week; type: functional, organism-based; how it was run: as §1
Mus musculus [21] = test: Effect of central administration on whole mouse brain 5-HT (5-HT) after 1 hr; type: functional, organism-based; how it was run: as §1
Mus musculus [22] = test: Effect of central administration on whole mouse brain 3,4-di hydroxyphenylacetic acid (DOPAC) level after 1 day; type: functional, organism-based; how it was run: as §1
Mus musculus [23] = test: Effect of central administration on whole mouse brain 3,4-di hydroxyphenylacetic acid (DOPAC) level after 1 hr; type: functional, organism-based; how it was run: as §1
Mus musculus [24] = test: Weight which caused death of 50% of the treated animals within 1 hr following drug administration; type: ADME, organism-based; settings: in vivo
How it was run: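 Adult male outbred Hsd:ICR albino mice, 25-35 g, given compound (dose as free base) intracranially near the left lateral ventricle under light ether anesthesia, in 5 µL isotonic saline containing 1.0 mg/mL ascorbic acid. Deaths within 1 h were scored, and LD50 (injected weight) was derived by Dixon's statistical method, reported as mean ± standard deviation on a log microgram scale.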

Mus musculus [25] = test: Effect of central administration on whole mouse brain choline (Ch) level after 1 week; type: functional, organism-based; how it was run: as §2
Mus musculus [26] = test: Effect of central administration on whole mouse brain 5-hydroxyindole-3-acetic acid (5-HIAA) level after 1 day; type: functional, organism-based; how it was run: as §1
Mus musculus [27] = test: Effect of central administration on whole mouse brain 5-hydroxyindole-3-acetic acid (5-HIAA) level after 1 hr; type: functional, organism-based; how it was run: as §1
Mus musculus [28] = test: Effect of central administration on whole mouse brain 5-hydroxyindole-3-acetic acid (5-HIAA) level after 1 week; type: functional, organism-based; how it was run: as §1
Mus musculus [29] = test: Effect of central administration on whole mouse brain 5-hydroxytryptamine (5-HT) after 1 day; type: functional, organism-based; how it was run: as §1
Mus musculus [30] = test: Effect of central administration on whole mouse brain cholin (Ch) level after 1 day; type: functional, organism-based; how it was run: as §2
Mus musculus [31] = test: Effect of central administration on whole mouse brain cholin (Ch) level after 1 hr; type: functional, organism-based; how it was run: as §2
Mus musculus [32] = test: Effect of central administration on whole mouse brain cholin (Ch) level after 1 week; type: functional, organism-based; how it was run: as §2
Mus musculus [33] = test: Effect of central administration on whole mouse brain 5-HT (5-HT) after 1 week; type: functional, organism-based; how it was run: as §1
Mus musculus [34] = test: Effect of central administration on whole mouse brain 3,4-di hydroxyphenylacetic acid (DOPAC) level after 1 week; type: functional, organism-based; how it was run: as §1

Structure (SMILES) | Level (Mus musculus [7]) | Level (Mus musculus [8]) | Level (Mus musculus [9]) | Level (Mus musculus [12]) | Level (Mus musculus [13]) | Level (Mus musculus [15]) | Level (Mus musculus [16]) | Level (Mus musculus [18]) | Level (Mus musculus [19]) | Level (Mus musculus [20]) | Level (Mus musculus [21]) | Level (Mus musculus [22]) | Level (Mus musculus [23]) | LD50 (Mus musculus [24]) | also measured
NCCc1c[nH]c2c1C(=O)C(=O)C=C2O | 65% | 100% | 107% | 79% | 92% | 92% | 147% | 84% | 80% | 114% | 89% | 107% | 54% | 29.6 µg | Level (Mus musculus [1]): 106%; Level (Mus musculus [2]): 117%; Level (Mus musculus [3]): 82%; Level (Mus musculus [4]): 159%; Level (Mus musculus [5]): 72%; Level (Mus musculus [6]): 104%; Level (Mus musculus [10]): 57%; Level (Mus musculus [11]): 153%; Level (Mus musculus [14]): 114%; Level (Mus musculus [17]): 112%; Level (Mus musculus [25]): 106%
NCCc1c[nH]c2c1C(=O)C(O)=C(C1=C(O)c3[nH]cc(CCN)c3C(=O)C1=O)C2=O | 78% | 83% | 123% | 85% | 97% | 85% | 102% | 82% | 95% | 89% | 88% | 116% | 74% | 25.4 µg | Level (Mus musculus [26]): 76%; Level (Mus musculus [27]): 118%; Level (Mus musculus [28]): 152%; Level (Mus musculus [29]): 75%; Level (Mus musculus [30]): 78%; Level (Mus musculus [31]): 126%; Level (Mus musculus [32]): 115%; Level (Mus musculus [33]): 103%; Level (Mus musculus [34]): 101%
NCCc1c[nH]c2c(O)cc(O)cc12 |  |  |  |  |  |  |  |  |  |  |  |  |  | 51.8 µg | 
